From ChEMBL document CHEMBL1156226, “Synthesis and structure-activity relationship studies of peptidomimetic PKB/Akt inhibitors: the significance of backbone interactions” (Bioorg Med Chem, 2010) come the findings set out here.

The target in data set [1] is T1, RAC-alpha serine/threonine-protein kinase (Homo sapiens, UniProt P31749). Nature of the data set: Inhibition of PKB at 100 uM by radioactive kinase assay relative to control. The gist of the method: (§1)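 PKB/Akt enzyme HisAPHPKBEEEFlag, partly purified in one step on Ni-NTA agarose. The radioactive kinase reaction contains 50 mM Hepes pH 7.4, 0.1 mM EGTA, 0.1% 2-mercaptoethanol, 10 mM magnesium acetate, 3 uM RPRTSSF peptide substrate, 10 uM [γ32P]ATP and 0.005 units enzyme. Inhibition is given as percent reduction of activity against a no-inhibitor control. IC50 values, with 95% confidence ranges, come from curve fitting.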

The target of data set [2] is T1, RAC-alpha serine/threonine-protein kinase. Kind of data set: Inhibition of PKB at 5 uM by radioactive kinase assay relative to control. The gist of the method:
as §1

For data set [3] the target is unchanged. Nature of the data set: Inhibition of PKB by radioactive kinase assay. The gist of the method: as §1
Data set [4] has the same target. Nature of the data set: Inhibition of PKB at 50 uM by radioactive kinase assay relative to control. The gist of the method: as §1
For data set [5] the target is unchanged. Kind of data set: Inhibition of PKB at 20 uM by radioactive kinase assay relative to control. Summed up:
as §1

A short description of data set [6]: Stability in presence of trypsin and chymotrypsin assessed as peptide degradation at 1 mM after 30 mins by HPLC. As to conditions: read-out: Activity. Format: ADME. The gist of the method:
(§2)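 Peptide at 1 mM in 200 mM NH4HCO3, pH 8, is mixed with porcine pancreatic trypsin plus chymotrypsin (2.5 mg/ml solution) and incubated at 37 °C. Samples are taken every 30 min and quenched with 2% TFA/30% acetonitrile in water. Degradation is followed by HPLC and MALDI-TOF MS.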

Data set [7] is described as follows: Stability in presence of trypsin and chymotrypsin assessed as peptide degradation at 1 mM after 2 hrs by HPLC. Format: ADME. As to conditions: isolated protein, 1000 µM. Summed up:
as §2

A short description of data set [8]: Stability in presence of trypsin and chymotrypsin assessed as peptide degradation at 1 mM within 30 mins by HPLC. Format: ADME. Particulars: isolated protein, 0.5 h, 1000 µM. The gist of the method:
as §2

Data set [9] is described as follows: Stability in presence of trypsin and chymotrypsin assessed as peptide degradation at 1 mM within 90 mins by HPLC. The format is ADME. Particulars: isolated protein, 1.5 h, 1000 µM. Summed up: as §2

Peptide text beside a SMILES is read from it.

T1 sequence (P31749 whole entry): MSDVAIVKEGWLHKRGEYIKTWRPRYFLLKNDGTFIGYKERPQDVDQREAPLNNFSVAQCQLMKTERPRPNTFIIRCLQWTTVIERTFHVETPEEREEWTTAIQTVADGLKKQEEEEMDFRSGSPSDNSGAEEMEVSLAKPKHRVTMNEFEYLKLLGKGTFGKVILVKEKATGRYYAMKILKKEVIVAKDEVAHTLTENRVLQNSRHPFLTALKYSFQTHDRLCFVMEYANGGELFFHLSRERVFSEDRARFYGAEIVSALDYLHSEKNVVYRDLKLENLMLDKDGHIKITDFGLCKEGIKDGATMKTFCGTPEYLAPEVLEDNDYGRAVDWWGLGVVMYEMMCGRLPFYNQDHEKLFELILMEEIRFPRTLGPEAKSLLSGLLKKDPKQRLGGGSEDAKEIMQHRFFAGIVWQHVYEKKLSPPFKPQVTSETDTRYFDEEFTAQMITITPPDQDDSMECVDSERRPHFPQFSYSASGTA

In the case of `CCC[C@H](NC(=O)[C@H](CCCNC(=N)N)NC(=O)[C@@H]1CCCN1C(=O)[C@H](CCCNC(=N)N)NC)C(=O)N[C@@H](Cc1ccc(O)cc1)C(=O)N[C@@H](CN)C(=O)N[C@@H](CCC(C)C)C(N)=O` (HELM PEPTIDE1{[meR].P.R.[Nva].Y.[NC[C@H](N[*:1])C(=O)[*:2]].[CC(C)CC[C@H](N[*:1])C(=O)[*:2]].[am]}$$$$V2.0), the inhibition – broadly, the relative decrease from the control value, in per cent – in data set [1] was determined as 97%; in [2], 85%. In data set [3], the IC50 (in general, the concentration needed to halve the response being measured) is 920 nM.

Take `CCC[C@H](NC(=O)[C@H](CCCNC(=N)N)NC(=O)[C@@H]1CCCN1C(=O)[C@@H](N)CCCNC(=N)N)C(=O)N[C@@H](Cc1ccc(O)cc1)C(=O)N[C@H](CS)C(=O)N[C@@H](CCC(C)C)C(N)=O`: the inhibition in [2] and in [4] was 95% each time.

As for `CCC[C@H](NC(=O)[C@H](CCCN=C(N)N)NC(=O)[C@@H]1CCCN1C(=O)[C@@H](N)CCCN=C(N)N)C(=O)N[C@@H](Cc1ccc(O)cc1)C(=O)N[C@H](CS)C(=O)N[C@@H](CCC(C)C)C(N)=O`, the IC50 in [3] stood at 400 nM.

`CCC[C@H](NC(=O)[C@H](CCCNC(=N)N)NC(=O)[C@@H]1CCCN1C(=O)[C@@H](N)CCCNC(=N)N)C(=O)N[C@@H](Cc1ccc(O)cc1)C(=O)N[C@@H](CN)C(=O)N[C@@H](CCC(C)C)C(N)=O` (HELM PEPTIDE1{R.P.R.[Nva].Y.[NC[C@H](N[*:1])C(=O)[*:2]].[CC(C)CC[C@H](N[*:1])C(=O)[*:2]].[am]}$$$$V2.0): the inhibition in [1] came out at 99%; in data set [2], 87%; in data set [5], 96%; in data set [4] it was 99%. Besides, the IC50 in data set [3] came out at 940 nM. For the same compound, in data set [6], the metabolised at 0.5 h, 1000 µM was 40%. For the same compound, the Stability result in data set [7] is reported as “Unstable”.

As for `CCC[C@H](NC(=O)[C@H](CCCN=C(N)N)NC(=O)[C@@H]1CCCN1C(=O)[C@H](CCCN=C(N)N)NC(=O)[C@H](CCCN=C(N)N)NC(C)=O)C(=O)N[C@@H](Cc1ccc(O)cc1)C(=O)N[C@@H](CN)C(=O)N[C@@H](CCC(C)C)C(N)=O` (HELM PEPTIDE1{[ac].R.R.P.R.[Nva].Y.[NC[C@H](N[*:1])C(=O)[*:2]].[CC(C)CC[C@H](N[*:1])C(=O)[*:2]].[am]}$$$$V2.0), in data set [3], the IC50 came out at 1170 nM.

In the case of `CCC[C@H](NC(=O)[C@H](CCCNC(=N)N)NC(=O)[C@H](C)N(C)C(=O)[C@@H](N)CCCNC(=N)N)C(=O)N[C@@H](Cc1ccc(O)cc1)C(=O)N[C@@H](CN)C(=O)N[C@@H](CCC(C)C)C(N)=O` (HELM PEPTIDE1{R.[meA].R.[Nva].Y.[NC[C@H](N[*:1])C(=O)[*:2]].[CC(C)CC[C@H](N[*:1])C(=O)[*:2]].[am]}$$$$V2.0), the inhibition in [1] was 95%; in data set [2] it was 77%. The IC50 in data set [3] came to 2030 nM. Further, the Stability result in [8] and in data set [9] was “Unstable” throughout.
